# Published values gathered from unrelated publications.
Structure (SMILES),test,test system,setting,solubility
O=C(CCCCCCC(=O)Nc1ccccc1)NO,,simulated gastric fluid,"48 h, pH 2, 25 °C, acidic",160 µg/mL
CCOC(=O)c1ccc(N)cc1,,PBS,pH 7.4,890 µg/mL
OCc1n(Cc2ccc3ccccc3c2)cc[n+]1Cc1ccc2ccccc2c1.[Br-],,water,,< 500 µg/mL
CC(C)CC(=O)N1CCC[C@H](COc2cccc3c2C(N)=NS(=O)(=O)N3)C1,,ethanol,,1230 µM
Cc1ccc(S(=O)(=O)NCc2ccc(C(=O)NCCN(Cc3ccccc3)C(C)C)cc2)cc1,,aqueous buffer,pH 5,0.47 µg/mL
Cc1c(N(C)C)c(=O)n(-c2ccccc2)n1C,,PBS,pH 7.4,46300 µg/mL
Cc1cc(Nc2ccc(Cl)cc2)n2nc(C(C)C)nc2n1,nephelometry,aqueous buffer,pH 6.5,83 to 170 µM
CC(=O)N[C@@H](CC(N)=O)C(=O)N[C@@H](CCCNC(=N)N)C(=O)N[C@@H](CC(C)C)C(=O)N[C@H]1CSSC[C@@H](C(=O)N[C@H](C(N)=O)[C@@H](C)O)NC(=O)[C@H](CCCNC(=N)N)NC(=O)[C@H](Cc2c[nH]cn2)NC(=O)[C@H](C)NC(=O)CNC(=O)[C@H](Cc2c[nH]c3ccccc23)NC(=O)[C@H](CC(=O)O)NC(=O)[C@H](CCC(N)=O)NC(=O)[C@H](Cc2c[nH]c3ccccc23)NC(=O)[C@H](C(C)C)NC1=O,,PBS,pH 7.4,1050 µg/mL
Cn1c(-c2nc3cc(C(=O)N4CCCC(N)C4)ccc3n2C)cc2ccccc21 (stereo not shown),,aqueous buffer,,> 350 µM
Cc1c(F)cccc1Nc1nc(NCc2ccccc2)c2ccccc2n1,,aqueous buffer,pH 7.4,< 0.01 µg/mL
CN1CCN(C2CCN(c3nccc4[nH]c(-c5cc(F)cc(F)c5)nc34)CC2)CC1,shake flask,aqueous buffer,pH 6.5,> 200 µM
COc1ccc(C2CC(=O)c3c(O)cc(O)cc3O2)cc1O (stereo not shown),shake flask,water,"24 h, 25 °C",15.7 µg/mL
CCCCOC(=O)c1ccc(O)cc1,,PBS,pH 7.4,310 µg/mL
Cc1ccc(-n2sc(=O)n(Cc3ccc(F)cc3)c2=O)cc1,,aqueous buffer,,~200 µM
Cc1cc(Nc2ccc(C(F)(F)F)cc2)n2nc(CCO)nc2n1,nephelometry,aqueous buffer,pH 6.5,19 to 37 µM
COc1cccc2c(-c3ccccc3)cc(-c3ccc(-c4ccc(C(=O)O)cc4)[nH]3)nc12,,PBS,pH 7.4,0.26 µM
O=C(Nc1ccc(S(=O)(=O)N2CCC(Cl)CC2)cc1)c1ccc([N+](=O)[O-])o1,,aqueous buffer,pH 7.4,9.7 µM
COc1cccc2c(NCc3ccccc3)nc(NCc3ccccc3)nc12,,aqueous buffer,pH 5,3.2 µg/mL
Cc1cc(Nc2ccc(S(F)(F)(F)(F)F)cc2)n2nc(C(F)(F)F)nc2n1,nephelometry,aqueous buffer,pH 6.5,30 to 60 µM
COc1cccc(OC)c1-c1nc(C(=O)N[C@@H](CC(C)C)C(=O)O)cn1-c1cccc2ccccc12,,aqueous buffer,pH 5,103 µg/mL
O=C(NCCN1CCCC1)c1cc(-c2ccc(CN3CCOCC3)cc2)nc2ccc(F)cc12,,aqueous buffer,pH 7.4,2800 µM
Cc1c(F)cccc1NC(=O)Nc1ccc(Cl)c(S(=O)(=O)[C@H]2CCCNC2)c1O,,aqueous buffer,"4 h, pH 3",161 µg/mL
CCCn1nc(C(=O)N2CCCCC2)c2c1CCC(NCc1ccc(N3CCCCC3)cc1)C2 (stereo not shown),,PBS,"16 h, pH 7.4",463 µM
N=C(N)NCc1ccc(NC(=O)c2ccc(C(=O)Nc3ccc(C4=CCN(C(=N)N)CC4)cc3)cc2)cc1,shake flask,aqueous buffer,pH 7.4,171 µg/mL
Cc1cc(Nc2ccc(C(F)(F)F)cc2)n2nc(C3CC3)nc2n1,nephelometry,aqueous buffer,pH 6.5,38 to 75 µM
CCCCCCCCCCCCN1CCCC1=O,,PBS,"48 h, pH 7.4, 25 °C",21 µM
O=C(Nc1cc(F)c(F)c(F)c1)c1ccc(F)c(S(=O)(=O)NCc2cccc(B(O)O)c2)c1,,aqueous buffer,pH 2,174 µg/mL
Nc1cccc(S(=O)(=O)N2CCCN(S(=O)(=O)c3ccc4c(c3)OCCO4)CC2)c1,,aqueous buffer,,29 µg/mL
CN(C)C1CN(Cc2ccc(NC(=O)c3ccc(OCCCl)c([N+](=O)[O-])c3)cc2C(F)(F)F)C1,HPLC,water,1 h,< 5 µg/mL
Brc1cccc(Nc2nc(NCc3ccccc3)c3ccccc3n2)c1,,aqueous buffer,pH 5,0.03 µg/mL
Cc1cc2[nH]c(-c3cc(F)cc(F)c3)nc2c(N2CCC(CN3CCN(C)CC3)CC2)n1,shake flask,aqueous buffer,pH 6.5,> 200 µM
COc1c(Cl)cccc1Nc1nc(NCc2ccccc2)c2ccccc2n1,,aqueous buffer,pH 5,0.5 µg/mL
CCOc1ccc2cc(-c3nn(C(C)C)c(N)c3C(N)=O)ccc2n1,,PBS,"pH 6.5, 25 °C",> 100 µM
CN1CCN(C[C@H]2CCCN(c3nccc4[nH]c(-c5cc(F)cc(F)c5)nc34)C2)CC1,shake flask,aqueous buffer,pH 6.5,> 200 µM
Cl.c1ccc(Cn2c(N3CCNCC3)nc3cc(-c4cc[nH]n4)ccc32)cc1,shake flask,aqueous buffer,"20 h, pH 6.5, 25 °C",195 µM
COCCOCCOCc1n(Cc2ccc3ccccc3n2)c2ccccc2[n+]1Cc1ccc2ccccc2n1.[Cl-],,water,,> 40000 µg/mL
O=C(Nc1cc(F)ccc1C(=O)O)c1ccc(-c2ccccc2)cc1,shake flask,aqueous buffer,"24 h, pH 6.5, 25 °C",5 µM
COc1ccc(Nc2nc(NCc3ccccc3)c3ccccc3n2)cc1F,,aqueous buffer,pH 7.4,0.08 µg/mL
CCc1nc2nc(C)cc(Nc3ccc(C(F)(F)F)cc3)n2n1,nephelometry,aqueous buffer,pH 6.5,39 to 78 µM
NCCCNc1nc2cc(Br)ccc2n1Cc1ccccc1,shake flask,aqueous buffer,"20 h, pH 6.5, 25 °C",100 µM
COc1ccc2cc(-c3nn(C(C)(C)C)c(N)c3C(N)=O)cnc2c1,,PBS,"pH 6.5, 25 °C",> 100 µM
Brc1ccc2c(c1)nc(C1CCNCC1)n2Cc1ccccc1,shake flask,aqueous buffer,"20 h, pH 6.5, 25 °C",110 µM
Cc1nnc(CCCCCN)nn1.Cl,,water,,> 500000 µM
COc1cccc2c(NCc3ccccc3)nc(N3CCNc4ccccc43)nc12,,aqueous buffer,pH 6.2,10.2 µg/mL
CC(=O)N1CCN(c2ccc(OCC3COC(Cn4ccnc4)(c4ccc(Cl)cc4Cl)O3)cc2)CC1 (stereo not shown),,PBS,pH 7.4,55.6 µM
CN1CCN(C2=Nc3cc(Cl)ccc3Nc3ccccc32)CC1,,FaSSIF,"24 h, pH 7.4, 37 °C",350 µg/mL
CC(C)Oc1ccc2cc(-c3nn(C(C)(C)C)c(N)c3C(N)=O)cnc2c1,,PBS,"pH 6.5, 25 °C",> 100 µM
COc1cccc(OC)c1-c1cc(C(=O)N[C@@H](CC(C)C)C(=O)O)nn1-c1ccnc2cc(Cl)ccc12,,aqueous buffer,pH 6.2,> 155 µg/mL
NC(=O)c1ccc(N(Cc2ccc(C3CCCCC3)cn2)C(=O)[C@H]2CCN2S(=O)(=O)c2c(F)c(F)c(F)c(F)c2F)cc1O,,simulated intestinal fluid,,117 µg/mL
Fc1ccc(-c2nc3c(C4CCNCC4)nccc3[nH]2)cc1F,shake flask,aqueous buffer,pH 6.5,> 200 µM
FC(F)(F)c1ccc2c(c1)nc(N1CCNCC1)n2Cc1ccccc1,shake flask,aqueous buffer,"20 h, pH 6.5, 25 °C",200 µM
Brc1ccccc1CNc1nc(NCc2ccccc2)c2ccccc2n1,,aqueous buffer,pH 5,0.21 µg/mL
CCOc1ccc2cc(-c3nn(C4CCCCCC4)c(N)c3C(N)=O)ccc2n1,,PBS,"pH 6.5, 25 °C",46.5 µM
c1ccc(CNc2nc(N3CCNc4ccccc43)nc3ccccc23)cc1,,aqueous buffer,pH 5,> 36 µg/mL
COc1cc(OC)cc(N(CCNC(C)C)c2ccc3ncc(-c4cnn(C)c4)nc3c2)c1,,aqueous buffer,pH 7.65,150 µg/mL
